Publication PMC3660010 (Diabetologia, 2012)
“Also recorded” adds a separate entry of the source. Ends that are not written are not given here.

Experiments:
hIAPP fibrils = experiment: Transmission electron microscopy of hIAPP fibrils; assay type: biochemical, human; conditions: 37°C, 20 h; for hIAPP fibrils by TEM in the presence of protein: hIAPP 25 μmol/l with 0.5 μmol/l protein
NEPx = NEPx (Homo sapiens, UniProt P08473, E585V); experiment: Cleavage of hIAPP by catalytically compromised NEPx, reverse phase HPLC; assay type: biochemical; conditions: 20 μmol/l hIAPP, 400 nmol/l NEPx, 37°C, 1 h
In short: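 Enzyme: recombinant human NEP ectodomain E585V mutant, expressed in CHO-S cells as a His-tagged growth hormone fusion. Purified by nickel affinity, PreScission removal of growth hormone, and MonoQ anion exchange. 20 μmol/l hIAPP incubated with the enzyme in 20 mmol/l MES, pH 6.5, at 37°C. Stopped with TFA to 0.5%. Reverse-phase HPLC on a C4 column.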

[1] = tested on: INS 832/13 insulinoma cells; experiment: MTT assay, synthetic hIAPP-induced cytotoxicity; assay type: cell-based, rat; conditions: 48 h; for viable cells relative to vehicle control cells (MTT), peptide alone: 20 μmol/l synthetic peptide, INS 832/13, mean ± SEM
In short: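 INS 832/13 cells were exposed to 20 μmol/l synthetic hIAPP plus 4, 40 or 400 nmol/l recombinant NEP or NEPx for 48 h, with vehicle (0.8% DMSO in media), 20 μmol/l rIAPP and 400 nmol/l transferrin controls. MTT added 1:10 from 5 mg/ml stock, 4 h at 37°C, HCl/isopropanol, A570. Viability as % of vehicle; mean ± SEM, n = 3 to 9, one-way ANOVA with Dunnett's test.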

[2] = tested on: INS 832/13 insulinoma cells; experiment: Cleaved caspase-3 Western blot, synthetic hIAPP-induced apoptosis; assay type: cell-based, rat; conditions: 20 μmol/l synthetic peptide, 24 h
NEP^E585V mutant (NEPx) = NEP^E585V mutant (NEPx) (Homo sapiens, UniProt P08473, E585V); experiment: Fluorogenic assay of NEPx activity, inhibition by phosphoramidon; assay type: biochemical; conditions: GAAF-4-MNA as substrate
NEP [3] = biological target: T1, NEP (Homo sapiens, UniProt P08473); experiment: Cleavage of peptide by neprilysin, reverse phase HPLC and mass spectrometry; assay type: biochemical; conditions: 37°C
In short: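 Purified His-tagged recombinant human NEP (CHO-S-expressed, nickel-affinity and anion-exchange purified), 400 nmol/l, incubated with 20 μmol/l hIAPP (from 2.5 mmol/l DMSO stock) in 20 mmol/l MES, pH 6.5, 37°C for 60 min, with or without phosphoramidon; catalytically compromised E585V mutant run in parallel. Stopped with TFA to 0.5%, reverse-phase HPLC on C4 column; products collected manually for mass spectral identification.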

NEP [4] = biological target: T1, NEP; experiment: Fluorogenic assay of NEP activity, inhibition by phosphoramidon; assay type: biochemical
NEP [5] = conditions: cited from earlier work
neprilysin (NEP) = experiment: 400 nmol/l recombinant NEP in 20 mmol/l MES buffer, pH 6.5; conditions: human, 37°C, up to 60 min
[6] = tested on: INS 832/13 insulinoma cells; experiment: MTT assay, hIAPP overexpression-induced cytotoxicity; assay type: cell-based, rat; conditions: 48 h; for effect on hIAPP overexpression-induced cytotoxicity (MTT), 400 nmol/l protein: adenovirus prepro-hIAPP-GFP MOI 100, 400 nmol/l protein in media
In short: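 INS 832/13 rat insulinoma cells (RPMI 1640, 11.1 mmol/l glucose, 10% FBS, 37°C, 5% CO2) transduced with adenovirus encoding prepro-hIAPP-GFP at MOI 100; GFP and prepro-rIAPP-GFP viruses as controls. Recombinant NEP or NEPx (4, 40, 400 nmol/l) or transferrin (400 nmol/l) added to media. After 48 h, MTT 4 h at 37°C, acidic isopropanol, A570; viability as % of vehicle control.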

[7] = Fluorogenic assay of NEP activity with GAAF-4-MNA as substrate; assay type: biochemical; conditions: 100 μmol/l GAAF-4-MNA, 20 mmol/l MES pH 6.5, 37°C
[8] = 20 μmol/l synthetic hIAPP, mean ± SEM, n = 3 to 9

Question: Which results are given for CC[C@H](C)[C@H](NC(=O)[C@H](C)NC(=O)CNC(=O)[C@H](Cc1ccccc1)NC(=O)[C@H](CC(N)=O)NC(=O)[C@H](CC(N)=O)NC(=O)[C@H](CO)NC(=O)[C@H](CO)NC(=O)[C@H](Cc1c[nH]cn1)NC(=O)[C@@H](NC(=O)[C@H](CC(C)C)NC(=O)[C@H](Cc1ccccc1)NC(=O)[C@H](CC(N)=O)NC(=O)[C@H](C)NC(=O)[C@H](CC(C)C)NC(=O)[C@H](CCCNC(=N)N)NC(=O)[C@H](CCC(N)=O)NC(=O)[C@@H](NC(=O)[C@H](C)NC(=O)[C@@H]1CSSC[C@H](NC(=O)[C@@H](N)CCCCN)C(=O)N[C@@H](CC(N)=O)C(=O)N[C@@H]([C@@H](C)O)C(=O)N[C@@H](C)C(=O)N[C@@H]([C@@H](C)O)C(=O)N1)[C@@H](C)O)C(C)C)C(=O)N[C@@H](CC(C)C)C(=O)N[C@@H](CO)C(=O)N[C@@H](CO)C(=O)N[C@H](C(=O)N[C@@H](CC(N)=O)C(=O)N[C@H](C(=O)NCC(=O)N[C@@H](CO)C(=O)N[C@@H](CC(N)=O)C(=O)N[C@H](C(=O)N[C@@H](Cc1ccc(O)cc1)C(N)=O)[C@@H](C)O)C(C)C)[C@@H](C)O [hIAPP, IAPP (1–37, disulfide bridge 2–7, amide), reference compound]?
Answer: hIAPP fibrils by TEM, untreated hIAPP (CTRL) (hIAPP fibrils; hIAPP 25 μmol/l with buffer): fibrils were observed; cleavage of hIAPP by NEPx (NEPx): no cleavage; viable cells relative to vehicle control cells (MTT), peptide alone ([1]; n = 3 to 9): 15.6 ± 3.5%; induction of apoptosis (increase in cleaved caspase-3), peptide alone [2]: induced apoptosis

Question: Which “activity of NEPx in the presence of phosphoramidon” value (NEP^E585V mutant (NEPx)) does the source give for CC(C)C[C@H](NP(=O)(O)O[C@@H]1O[C@@H](C)[C@H](O)[C@@H](O)[C@H]1O)C(=O)N[C@@H](Cc1c[nH]c2ccccc12)C(=O)O [phosphoramidon] here?
Answer: Its value is “undetectable levels”.

Question: And the “effect of NEP inhibitor on hIAPP cleavage by NEP” value (NEP [3]; 20 μmol/l hIAPP, 400 nmol/l NEP, 60 min, HPLC)?
Answer: Its value is “blocked”.

Question: And the “activity of NEP in the presence of phosphoramidon” value (NEP [4]; GAAF-4-MNA as substrate)?
Answer: The value was “undetectable levels”.

Question: What about the inhibition at 50 µM (NEP [4]; read-out: inhibition of NEP activity) of the same molecule?
Answer: The inhibition at 50 µM was over 99%.

Question: What does the source list for “IAPP (1–37, disulfide bridge 2–7, amide)”?
Answer: not cleaved (NEP [5]): concluded that NEP did not cleave hIAPP; cleaved bond (neprilysin (NEP)): Arg11-Leu12, major; also recorded: Leu12-Ala13, major

Question: For ILSSTNVGSNTY-NH2, which “further cleavage of the product by NEP” value (NEP [3]; product of hIAPP (20 μmol/l) with 400 nmol/l NEP, initially increased with time, then decreased (HPLC)) is on record?
Answer: Its value is “appeared to be further cleaved”.

Question: Which “hIAPP fibrils by TEM in the presence of protein” value (“hIAPP fibrils … of protein” for short) (hIAPP fibrils) does the source give for “TF: transferrin used as protein control [reference compound]” here?
Answer: Its value is “fibrils were observed”.

Question: What about the “effect on hIAPP overexpression-induced cytotoxicity (MTT), 400 nmol/l protein” value [6] of the same molecule?
Answer: The value was “had no effect”.

Question: And the “viable cells (MTT) with hIAPP in the presence of 400 nmol/l protein” value (“viable cells (MTT) … of 400 nmol/l protein” for short) [1, 8]?
Answer: Its value is “did not protect”.

Question: With “rIAPP: synthetic rodent islet amyloid polypeptide, non-aggregating control [reference compound]” as the molecule, how does the “viable cells relative to vehicle control cells (MTT), peptide alone” value ([1]; n = 3 to 9) read?
Answer: Its value is “did not cause significant cytotoxicity”.

Question: And the “induction of apoptosis (increase in cleaved caspase-3), peptide alone” value [2]?
Answer: Its value is “but not rIAPP, induced apoptosis”.

B1: NEPx: catalytically compromised NEP^E585V mutant ectodomain, about 80% pure (protein, UniProt P08473 52-750, looked up, variant E585V)
extracellular domain: YDDGICKSSDCIKSAARLIQNMDATTEPCTDFFKYACGGWLKRNVIPETSSRYGNFDILRDELEVVLKDVLQEPKTEDIVAVQKAKALYRSCINESAIDSRGGEPLLKLLPDIYGWPVATENWEQKYGASWTAEKAIAQLNSKYGKKVLINLFVGTDDKNSVNHVIHIDQPRLGLPSRDYYECTGIYKEACTAYVDFMISVARLIRQEERLPIDENQLALEMNKVMELEKEIANATAKPEDRNDPMLLYNKMTLAQIQNNFSLEINGKPFSWLNFTNEIMSTVNISITNEEDVVVYAPEYLTKLKPILTKYSARDLQNLMSWRFIMDLVSSLSRTYKESRNAFRKALYGTTSETATWRRCANYVNGNMENAVGRLYVEAAFAGESKHVVEDLIAQIREVFIQTLDDLTWMDAETKKRAEEKALAIKERIGYPDDIVSNDNKLNNEYLELNYKEDEYFENIIQNLKFSQSKQLKKLREKVDKDEWISGAAVVNAFYSSGRNQIVFPAGILQPPFFSAQQSNSLNYGGIGMVIGHVITHGFDDNGRNFNKDGDLVDWWTQQSASNFKEQSQCMVYQYGNFSWDLAGGQHLNGINTLGENIADNGGLGQAYRAYQNYIKKNGEEKLLPGLDLNHKQLFFLNFAQVWCGTYRPEYAVNSIKTDVHSPGNFRIIGTLQNSAEFSEAFHCRKNSYMNPEKKCRVW
modifications: extracellular domain
Question: For B1, which “hIAPP fibrils … of protein” value (hIAPP fibrils) is on record?
Answer: The value was “fibrils were observed”.

Question: What about the “effect on hIAPP overexpression-induced cytotoxicity (MTT), NEPx” value ([6]; adenovirus prepro-hIAPP-GFP MOI 100, 4, 40 or 400 nmol/l NEPx) of the same molecule?
Answer: Its value is “had no effect”.

Question: And the “NEP activity abolished by the E585V mutation” value [7]?
Answer: The value was “greater than 98%”.

Question: What about the “activity relative to wild-type NEP activity” value ([7]; fluorescence ex 340/em 425 nm) of the same molecule?
Answer: The value was ~ 1.7%.

Question: What about the “viable cells (MTT) … of 400 nmol/l protein” value [1, 8] of the same molecule?
Answer: The value was 58.4 ± 9.3%.

B2: NEP: recombinant ectodomain of human neprilysin expressed in CHO-S cells (protein, UniProt P08473 52-750, looked up)
extracellular domain: YDDGICKSSDCIKSAARLIQNMDATTEPCTDFFKYACGGWLKRNVIPETSSRYGNFDILRDELEVVLKDVLQEPKTEDIVAVQKAKALYRSCINESAIDSRGGEPLLKLLPDIYGWPVATENWEQKYGASWTAEKAIAQLNSKYGKKVLINLFVGTDDKNSVNHVIHIDQPRLGLPSRDYYECTGIYKEACTAYVDFMISVARLIRQEERLPIDENQLALEMNKVMELEKEIANATAKPEDRNDPMLLYNKMTLAQIQNNFSLEINGKPFSWLNFTNEIMSTVNISITNEEDVVVYAPEYLTKLKPILTKYSARDLQNLMSWRFIMDLVSSLSRTYKESRNAFRKALYGTTSETATWRRCANYVNGNMENAVGRLYVEAAFAGESKHVVEDLIAQIREVFIQTLDDLTWMDAETKKRAEEKALAIKERIGYPDDIVSNDNKLNNEYLELNYKEDEYFENIIQNLKFSQSKQLKKLREKVDKDEWISGAAVVNAFYSSGRNQIVFPAGILQPPFFSAQQSNSLNYGGIGMVIGHEITHGFDDNGRNFNKDGDLVDWWTQQSASNFKEQSQCMVYQYGNFSWDLAGGQHLNGINTLGENIADNGGLGQAYRAYQNYIKKNGEEKLLPGLDLNHKQLFFLNFAQVWCGTYRPEYAVNSIKTDVHSPGNFRIIGTLQNSAEFSEAFHCRKNSYMNPEKKCRVW
modifications: extracellular domain
Question: Which “hIAPP fibrils … of protein” value (hIAPP fibrils) does the source give for B2 here?
Answer: Its value is “fibrils were not seen”.

Question: And the “effect on hIAPP overexpression-induced cytotoxicity (MTT), 400 nmol/l protein” value [6]?
Answer: The value was “reduced this hIAPP induced cytotoxicity”.

Question: What about the “effect on hIAPP overexpression-induced cytotoxicity (MTT), lower concentrations of NEP” value ([6]; adenovirus prepro-hIAPP-GFP MOI 100, 4 or 40 nmol/l) of the same molecule?
Answer: The value was “had no effect”.

Question: And the “viable cells (MTT) with hIAPP in the presence of 4 nmol/l protein” value ([1]; 20 μmol/l synthetic hIAPP, 4 nmol/l protein, not statistically significant)?
Answer: Its value is 39.4 ± 15.3%.

Question: What about the “viable cells (MTT) with hIAPP in the presence of 40 nmol/l protein” value ([1]; 20 μmol/l synthetic hIAPP, 40 nmol/l protein, mean ± SEM, n = 3 to 9) of the same molecule?
Answer: Its value is 92.9 ± 9.5%.

Question: And the “viable cells (MTT) … of 400 nmol/l protein” value [1, 8]?
Answer: The value was 84.5 ± 7.3%.
